Results published in ChEMBL document CHEMBL4190353, “Synthesis, structure-activity relationships and preliminary mechanism of action of novel water-soluble 4-quinolone-3-carboxamides as antiproliferative agents” (Eur J Med Chem, 2017).
The source made the active and inactive calls. No cut-off for these calls is given here.

Legend:
HEp-2 = experiment: Cytotoxicity against human Hep2 cells assessed as reduction in cell viability incubated for 24 hrs by MTT assay; type: functional, cell-based; details: HEp-2, 24 h
Outline: (§1)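 Cells were kept in McCoy's 5A with 10% fetal bovine serum, streptomycin and 100 units·mL⁻¹ penicillin at 37 °C under 5% CO₂/95% air. Viability was read by MTT optical density. IC50 is the concentration that lowers optical density by 50% relative to untreated cells. Values are means with SD of at least three independent determinations.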

MCF7 = experiment: Cytotoxicity against human MCF7 cells assessed as reduction in cell viability incubated for 24 hrs by MTT assay; type: functional, cell-based; details: MCF7, 24 h; outline: as §1
HCT-116 [1] = experiment: Inhibition of colony formation of human HCT116 cells incubated for 24 hrs by crystal violet staining based photography; type: functional, cell-based
Outline: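 Cells (HCT116, RKO, HCT116 p53-/-, HCT116 Bax-/-) seeded at 300 per well in 12-well plates for 48 h, then treated 24 h. Drug medium replaced with fresh medium; about 10 days later colonies stained 15 min with crystal violet, photographed and counted. Run in triplicate.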

HCT-116 [2] = experiment: Induction of apoptosis in human HCT116 cells assessed as early apoptotic cells level at 2 uM incubated for 24 hrs by Annexin V-FITC/PI staining based cytometry (reference value: 1.3%); type: functional
HCT-116 [3] = experiment: Induction of apoptosis in human HCT116 cells assessed as increase in cleaved PARP level at 2 uM incubated for 24 hrs by Western blot method; type: functional, cell-based
Outline: (§2)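 Lysates were made in SDS buffer (2% SDS, 50 mM Tris-HCl pH 6.8) and quantified by BCA. Equal protein was run on 10% SDS-PAGE and transferred to PVDF. Membranes were blocked in 5% milk, probed overnight at 4 °C for cleaved PARP (1:1000) with GAPDH (1:5000), and detected with HRP secondary antibody and ECL.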

HCT-116 [4] = experiment: Induction of apoptosis in human HCT116 cells assessed as viable cells level incubated for 48 hrs by Annexin V-FITC/PI staining based cytometry (reference value: 98.7%); type: functional
HCT-116 [5] = experiment: Induction of apoptosis in human HCT116 cells assessed as early apoptotic cells level incubated for 48 hrs by Annexin V-FITC/PI staining based cytometry (reference value: 1.1%); type: functional
HCT-116 [6] = experiment: Induction of apoptosis in human HCT116 cells assessed as necrotic cells level incubated for 48 hrs by Annexin V-FITC/PI staining based cytometry (reference value: 0.2%); type: functional
HCT-116 [7] = experiment: Induction of apoptosis in human HCT116 cells assessed as increase in cleaved PARP level pre-incubated with 20 uM pan-caspase inhibitor Z-VAD-FMK for 5 hrs followed by compound addition and further incubated for 48 hrs by Western blot method; type: functional, cell-based
Outline: (§3)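 Cells were pretreated for 5 h with DMSO or 20 µM Z-VAD-FMK before compound exposure. Lysates were made in SDS buffer and quantified by BCA. Proteins were run on 10% SDS-PAGE, transferred to PVDF, and probed with cleaved PARP (1:1000) and GAPDH (1:5000) loading control, with ECL detection.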

HCT-116 [8] = experiment: Induction of apoptosis in Bax-/- human HCT116 cells assessed as increase in cleaved PARP level incubated for 48 hrs by Western blot method; type: functional, cell-based; outline: as §2
HCT-116 [9] = experiment: Induction of apoptosis in Bax-/- human HCT116 cells assessed as increase in cleaved PARP level pre-incubated with 20 uM pan-caspase inhibitor Z-VAD-FMK for 5 hrs followed by compound addition and further incubated for 48 hrs by Western blot method; type: functional, cell-based; outline: as §3
HCT-116 [10] = experiment: Induction of apoptosis in Bax-/- human HCT116 cells assessed as early apoptotic cells level incubated for 48 hrs by Annexin V-FITC/PI staining based cytometry (reference value: 6.8%); type: functional
Outline: (§4)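 Cells were plated at 5×10^5 per well and treated once 80% confluent. After trypsinisation and two washes in ice-cold PBS (pH 7.4), cells were stained with Annexin V-FITC and PI for 15 min at room temperature in the dark. Analysis was by flow cytometry. The legend gives vehicle or 4 µM for the p53-/- and Bax-/- lines.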

HCT-116 [11] = experiment: Induction of apoptosis in p53-/- human HCT116 cells assessed as viable cells level at 4 uM incubated for 48 hrs by Annexin V-FITC/PI staining based cytometry (reference value: 96.2%); type: functional
Outline: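 HCT116 p53-/- cells (Vogelstein line) in McCoy's 5A with 10% FBS, 37 °C, 5% CO2. Seeded at 5×10^5 in 6-well plates, treated with vehicle or 4 μM at 80% confluence. After treatment, trypsinised, washed twice in ice-cold PBS pH 7.4, and stained in binding buffer with Annexin V-FITC and PI for 15 min at room temperature in the dark. Read by flow cytometry.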

HCT-116 [12] = experiment: Induction of apoptosis in Bax-/- human HCT116 cells assessed as early apoptotic cells level at 4 uM incubated for 48 hrs by Annexin V-FITC/PI staining based cytometry (reference value: 4.4%); type: functional; outline: as §4
HCT-116 [13] = experiment: Cytotoxicity against Bax-/- human HCT116 cells assessed as reduction in cell viability incubated for 24 hrs by CCK8 assay; type: functional, cell-based
Outline: (§5)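 Cells were seeded at 3×10^4 per well, grown 24 h, then exposed to increasing concentrations for 24 h. CCK-8 reagent was added for 1 h at 37 °C and absorbance was read at 450 nm. Cells were kept in McCoy's 5A with 10% FBS, and n=3.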

HCT-116 [14] = experiment: Cytotoxicity against p53-/- human HCT116 cells assessed as reduction in cell viability incubated for 24 hrs by CCK8 assay; type: functional, cell-based; outline: as §5
HCT-116 [15] = experiment: […] of ROS generation in human HCT116 cells at 8 uM incubated for 24 hrs by H2DCFDA dye based flow cytometry; type: functional, cell-based
Outline: (§6)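 HCT116 cells pre-treated 5 h with H2O, 7.5 mM L-NAC or 7.5 mM GSH, then exposed to compound for 24 h. Cells collected, washed twice in PBS, and resuspended in serum-free McCoy's 5A with 10 nM H2DCFDA for 20 min at 37 °C in the dark. After two PBS washes, relative ROS measured by flow cytometry.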

HCT-116 [16] = experiment: […] of ROS generation in human HCT116 cells pre-treated with 7.5 mM L-NAC for […] followed by 8 uM compound addition and further incubated for 24 hrs by H2DCFDA dye based flow cytometry; type: functional, cell-based; outline: as §6
HCT-116 [17] = experiment: Inhibition of colony formation of human HCT116 cells pre-treated with 7.5 mM GSH for 2 hrs followed by 16 to 32 uM compound addition and further incubated for 24 hrs and measured after 10 days post dose in fresh medium by crystal violet staining based photography; type: functional, cell-based
Outline: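 HCT116 seeded at about 300 per well in 12-well plates and grown 2 h. Pre-treated 2 h with H2O, 7.5 mM L-NAC or GSH, then exposed to compound for 24 h. Colonies grown 10 days in fresh medium, stained with crystal violet and counted. Triplicate wells.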

HCT-116 [18] = experiment: Induction of apoptosis in human HCT116 cells assessed as increase in cleaved PARP level pre-treated with 7.5 mM L-NAC for 6 hrs followed by 4 to 8 uM compound addition and further incubated for 24 hrs by Western blot method; type: functional, cell-based
Outline: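 HCT116 cells were pretreated with H2O or 7.5 mM L-NAC for 6 h, then exposed to 0, 4 or 8 µM for 24 h. Lysates were made in SDS buffer and run on 10% SDS-PAGE. Blots were probed for cleaved PARP (1:1000) with GAPDH (1:5000) as control, and detected by ECL.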

CCN(CC)CCCNC(=O)c1cn(CCCc2ccccc2)c2cc(Cl)ccc2c1=O.Cl
IC50 (HEp-2): 3.53 µM
IC50 (MCF7): 5.02 µM
inhibition (HCT-116 [1]): Dose-dependent effect
Activity (HCT-116 [2]): 18.2%
Activity (HCT-116 [3]): Active
Activity (HCT-116 [4]): 62.5%
Activity (HCT-116 [5]): 29.4%
Activity (HCT-116 [6]): 4.6%
Activity (HCT-116 [7]): inactive
Activity (HCT-116 [8]): Active
Activity (HCT-116 [9]): inactive
Activity (HCT-116 [10]): 33%
Activity (HCT-116 [11]): 72.1%
Activity (HCT-116 [12]): 25.6%
Activity (HCT-116 [13]): Dose-dependent effect
Activity (HCT-116 [14]): Dose-dependent effect
inhibition (HCT-116 [15]): Active
inhibition (HCT-116 [16]): inactive
inhibition (HCT-116 [17]): inactive
Activity (HCT-116 [18]): inactive
